From ChEMBL document CHEMBL1926598, “Synthesis, anti-inflammatory activity and ulcerogenic liability of novel nitric oxide donating/chalcone hybrids” (Bioorg Med Chem, 2012)

Tests used:
[1] = Induction of nitric oxide release at 0.1 mM after 6 hrs in phosphate buffer at pH 7.4 by Griess assay; assay type: physicochemical; settings: pH 7.4, 6 h, 100 µM
Summary of the method: (§1)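 Compound at a final 10^-4 M with 0.5 mM N-acetylcysteine in phosphate buffer pH 7.4 at 37 °C. Reaction mixture treated with Griess reagent (sulfanilamide, N-naphthylethylenediamine, phosphoric acid), 10 min at room temperature, absorbance read at 546 nm. Sodium nitrite standards (10–80 nmol/mL) used for calibration. NO reported as mol/mol, n = 4 reaction mixtures.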

[2] = system: Rattus norvegicus; experiment: Antiinflammatory activity in albino rat assessed as inhibition of carrageenan-induced paw edema at 100 mg/kg, po administered 30 mins prior to challenge measured after 2 hrs relative to untreated control; assay type: functional
Summary of the method: (§2)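 Adult male albino rats (120–140 g), groups of four, fasted 24 h with water allowed. Test compound suspended in 0.5% w/v CMC in water, given orally at 100 mg/kg; controls received CMC alone. After 30 min, 0.1 mL of 1% carrageenan in saline injected subplantar into right hind paw, saline into left. Paw thickness measured by caliper; % inhibition = [(VR−VL)control − (VR−VL)treated]/(VR−VL)control ×100; one-way ANOVA versus control.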

[3] = system: Rattus norvegicus; experiment: Antiinflammatory activity in albino rat assessed as inhibition of carrageenan-induced paw edema at 100 mg/kg, po administered 30 mins prior to challenge measured after 1 hr relative to untreated control; assay type: functional; summary of the method: as §2
[4] = Induction of nitric oxide release at 0.1 mM in 0.1 N HCl buffer at pH 1.0 by Griess assay; assay type: physicochemical; settings: pH 1, 100 µM
Summary of the method: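 Griess procedure as at neutral pH, but in 0.1 N HCl pH 1 in place of phosphate buffer. Compound at a final 10^-4 M with N-acetylcysteine, 37 °C. Absorbance read at 546 nm against sodium nitrite standards (10–80 nmol/mL). Release expressed relative to a theoretical 1 mol NO/mol compound.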

[5] = Induction of nitric oxide release at 0.1 mM after 4 hrs in phosphate buffer at pH 7.4 by Griess assay; assay type: physicochemical; settings: pH 7.4, 4 h, 100 µM; summary of the method: as §1
[6] = system: Rattus norvegicus; experiment: Antiinflammatory activity in albino rat assessed as inhibition of carrageenan-induced paw edema at 100 mg/kg, po administered 30 mins prior to challenge measured after 3 hrs relative to untreated control; assay type: functional; summary of the method: as §2
[7] = Induction of nitric oxide release at 0.1 mM after 2 hrs in phosphate buffer at pH 7.4 by Griess assay; assay type: physicochemical; settings: pH 7.4, 2 h, 100 µM; summary of the method: as §1
[8] = system: Rattus norvegicus; experiment: Antiinflammatory activity in albino rat assessed as inhibition of carrageenan-induced paw edema at 100 mg/kg, po administered 30 mins prior to challenge measured after 3 hrs relative to indomethacin; assay type: functional; parameters: scale not given: the % may be the effect or the level left
Summary of the method: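 Carrageenan paw edema in male albino rats (120–140 g, n = 4, fasted 24 h), compound 100 mg/kg po in 0.5% CMC 30 min before subplantar 1% carrageenan (0.1 mL). Percent edema inhibition at the stated hour from right minus left paw thickness versus the CMC control, then expressed as a percentage of the indomethacin (100 mg/kg) response at the same time.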

[9] = system: Rattus norvegicus; experiment: Gastric toxicity in albino rat assessed as ulcer index at 100 mg/kg, po after 5 hrs; assay type: organism-based; parameters: dose 100 mg/kg, route oral; settings: in vivo
Summary of the method: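 Rats dosed orally at 100 mg/kg in 0.5% CMC (n = 4). Stomach lesions counted and graded by area: level I <1 mm², II 1–3 mm², III >3 mm². Ulcer index = 1×(level I count) + 2×(level II) + 3×(level III). Mean ± SEM; one-way ANOVA versus control.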

[10] = Induction of nitric oxide release at 0.1 mM after 1 hr in phosphate buffer at pH 7.4 by Griess assay; assay type: physicochemical; settings: pH 7.4, 1 h, 100 µM; summary of the method: as §1
[11] = system: Rattus norvegicus; experiment: Antiinflammatory activity in albino rat assessed as inhibition of carrageenan-induced paw edema at 100 mg/kg, po administered 30 mins prior to challenge measured after 5 hrs relative to untreated control; assay type: functional; summary of the method: as §2
[12] = system: Rattus norvegicus; experiment: Antiinflammatory activity in albino rat assessed as inhibition of carrageenan-induced paw edema at 100 mg/kg, po administered 30 mins prior to challenge measured after 4 hrs relative to untreated control; assay type: functional; summary of the method: as §2
[13] = Induction of nitric oxide release at 0.1 mM after 5 hrs in phosphate buffer at pH 7.4 by Griess assay; assay type: physicochemical; settings: pH 7.4, 5 h, 100 µM; summary of the method: as §1
[14] = Induction of nitric oxide release at 0.1 mM after 3 hrs in phosphate buffer at pH 7.4 by Griess assay; assay type: physicochemical; settings: pH 7.4, 3 h, 100 µM; summary of the method: as §1

C/C(=N/O)c1ccc(OCC(=O)Nc2ccc(C(=O)/C=C/c3ccc4c(c3)OCO4)cc2)cc1
Activity [1]: 0.24 mol/mol
inhibition in vivo at 100 mg/kg [2]: 49%
inhibition in vivo at 100 mg/kg [3]: 40%
Activity [4]: Not Active
Activity [5]: 0.31 mol/mol
inhibition in vivo at 100 mg/kg [6]: 59%
Activity [7]: 0.16 mol/mol
Activity [8]: 77%
UI [9]: 4
Activity [10]: 0.14 mol/mol
inhibition in vivo at 100 mg/kg [11]: 44%
inhibition in vivo at 100 mg/kg [12]: 52%
Activity [13]: 0.26 mol/mol
Activity [14]: 0.25 mol/mol

C/C(=N/O)c1ccc(OCC(=O)Nc2ccc(C(=O)/C=C/c3ccco3)cc2)cc1
Activity [1]: 0.13 mol/mol
inhibition in vivo at 100 mg/kg [2]: 44%
inhibition in vivo at 100 mg/kg [3]: 36%
Activity [4]: Not Active
Activity [5]: 0.28 mol/mol
inhibition in vivo at 100 mg/kg [6]: 49%
Activity [7]: 0.12 mol/mol
Activity [8]: 64%
UI [9]: 4.8
Activity [10]: 0.1 mol/mol
inhibition in vivo at 100 mg/kg [11]: 42%
inhibition in vivo at 100 mg/kg [12]: 48%
Activity [13]: 0.14 mol/mol
Activity [14]: 0.12 mol/mol

Nc1ccc(C(=O)/C=C/c2ccc3c(c2)OCO3)cc1
inhibition in vivo at 100 mg/kg [2]: 44%
inhibition in vivo at 100 mg/kg [3]: 32%
inhibition in vivo at 100 mg/kg [6]: 55%
UI [9]: 20
inhibition in vivo at 100 mg/kg [11]: 47%
inhibition in vivo at 100 mg/kg [12]: 50%

COc1ccc(/C=C/C(=O)c2ccc(NC(=O)CBr)cc2)cc1
inhibition in vivo at 100 mg/kg [2]: 42%
inhibition in vivo at 100 mg/kg [3]: 37%
inhibition in vivo at 100 mg/kg [6]: 46%
UI [9]: 28
inhibition in vivo at 100 mg/kg [11]: 34%
inhibition in vivo at 100 mg/kg [12]: 41%

O=C(CBr)Nc1ccc(C(=O)/C=C/c2ccco2)cc1
inhibition in vivo at 100 mg/kg [2]: 37%
inhibition in vivo at 100 mg/kg [3]: 30%
inhibition in vivo at 100 mg/kg [6]: 41%
UI [9]: 25.8
inhibition in vivo at 100 mg/kg [11]: 25%
inhibition in vivo at 100 mg/kg [12]: 33%

COc1ccc(/C=C/C(=O)c2ccc(NC(=O)C(C)O[N+](=O)[O-])cc2)cc1 (stereo not drawn)
Activity [1]: 0.14 mol/mol
inhibition in vivo at 100 mg/kg [2]: 46%
inhibition in vivo at 100 mg/kg [3]: 43%
Activity [4]: Not Active
Activity [5]: 0.17 mol/mol
inhibition in vivo at 100 mg/kg [6]: 50%
Activity [7]: 0.12 mol/mol
Activity [8]: 65%
UI [9]: 8
Activity [10]: 0.11 mol/mol
inhibition in vivo at 100 mg/kg [11]: 35%
inhibition in vivo at 100 mg/kg [12]: 43%
Activity [13]: 0.15 mol/mol
Activity [14]: 0.37 mol/mol

COc1ccc(/C=C/C(=O)c2ccc(NC(=O)COc3ccc(/C(C)=N\O)cc3)cc2)cc1
Activity [1]: 0.15 mol/mol
inhibition in vivo at 100 mg/kg [2]: 41%
inhibition in vivo at 100 mg/kg [3]: 33%
Activity [4]: Not Active
Activity [5]: 0.3 mol/mol
inhibition in vivo at 100 mg/kg [6]: 46%
Activity [7]: 0.12 mol/mol
Activity [8]: 59%
UI [9]: 5
Activity [10]: 0.11 mol/mol
inhibition in vivo at 100 mg/kg [11]: 37%
inhibition in vivo at 100 mg/kg [12]: 42%
Activity [13]: 0.16 mol/mol
Activity [14]: 0.14 mol/mol

CC(=O)c1ccc(OCC(=O)Nc2ccc(C(=O)/C=C/c3ccco3)cc2)cc1
inhibition in vivo at 100 mg/kg [2]: 32%
inhibition in vivo at 100 mg/kg [3]: 28%
inhibition in vivo at 100 mg/kg [6]: 45%
UI [9]: 5
inhibition in vivo at 100 mg/kg [11]: 36%
inhibition in vivo at 100 mg/kg [12]: 39%

COc1ccc(/C=C/C(=O)c2ccc(N)cc2)cc1
inhibition in vivo at 100 mg/kg [2]: 48%
inhibition in vivo at 100 mg/kg [3]: 42%
inhibition in vivo at 100 mg/kg [6]: 51%
UI [9]: 22.5
inhibition in vivo at 100 mg/kg [11]: 40%
inhibition in vivo at 100 mg/kg [12]: 48%

CC(=O)c1ccc(OCC(=O)Nc2ccc(C(=O)/C=C/c3ccc(Cl)cc3)cc2)cc1
inhibition in vivo at 100 mg/kg [2]: 52%
inhibition in vivo at 100 mg/kg [3]: 43%
inhibition in vivo at 100 mg/kg [6]: 61%
UI [9]: 8.1
inhibition in vivo at 100 mg/kg [11]: 55%
inhibition in vivo at 100 mg/kg [12]: 58%

O=C(CBr)Nc1ccc(C(=O)/C=C/c2ccc3c(c2)OCO3)cc1
inhibition in vivo at 100 mg/kg [2]: 45%
inhibition in vivo at 100 mg/kg [3]: 40%
inhibition in vivo at 100 mg/kg [6]: 53%
UI [9]: 24
inhibition in vivo at 100 mg/kg [11]: 46%
inhibition in vivo at 100 mg/kg [12]: 48%
